Results as given in ChEMBL document CHEMBL3046081, “Phytotoxic effect, uptake, and transformation of biochanin A in selected weed species” (J Agric Food Chem, 2012).

How the values were obtained:
Details in all cases: 336 h
[1] = system: Root; assay: Drug metabolism in Silene noctiflora root assessed as transformation to dihydrobiochanin A at 20 uM after 14 days measured per gm of dry weight by LC-MS analysis; type: ADME
Summary of the method: (§1)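 Pregerminated seeds, 14 per container, transplanted onto 0.5% agar medium containing biochanin A. Grown at 24 ± 1 °C under a 16 h light/8 h dark photoperiod and harvested 14 days after transplanting. Roots and shoots collected separately, blotted, washed twice, then freeze-dried. Tissue extracted by ASE at 40 °C and analysed by LC-ESI-MS against commercial standards. Two replicates per treatment.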

[2] = system: Root; assay: Drug uptake in Silene noctiflora root at 400 uM after 14 days measured per gm of dry weight by LC-MS analysis; type: ADME
Summary of the method: (§2)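 Pregerminated seeds (14 per container) were grown on 20 mL 0.5% agar medium containing biochanin A, at 24 ± 1 °C with a 16 h light/8 h dark cycle. There were two replicates per treatment: 14 containers for S. noctiflora, 9 for G. molle and E. crus-galli. At 14 days, roots and shoots were harvested separately, washed, blotted and freeze-dried. Extraction was ASE at 40 °C, 1600 psi, 3 cycles. Analysis was LC-ESI-MS SIM against standards.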

[3] = system: Root; assay: Drug metabolism in Silene noctiflora root assessed as transformation to genistein at 400 uM after 14 days measured per gm of dry weight by LC-MS analysis; type: ADME; summary of the method: as §1
[4] = system: Root; assay: Drug metabolism in Geranium molle root assessed as transformation to p-coumaric acid at 400 uM after 14 days measured per gm of dry weight by LC-MS analysis; type: ADME; summary of the method: as §1
[5] = system: Geranium molle; assay: Phytotoxicity against Geranium molle assessed as root growth inhibition after 2 weeks by agar medium bioassay; type: functional, organism-based
Summary of the method: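 Agar bioassay with eight biochanin A doses (0–400 µM). Seeds were pregerminated 48 h at room temperature, then 10 seedlings (1–2 mm radicle) were placed per Petri dish. Plants grew 2 weeks at 24 ± 1 °C under a 16 h light/8 h dark cycle. Root length was measured, and EC values were taken from a four-parameter log-logistic nonlinear regression fit.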

[6] = system: Root; assay: Drug uptake in Geranium molle root at 400 uM after 14 days measured per gm of dry weight by LC-MS analysis; type: ADME; summary of the method: as §2

Drug metabolism [1]: 0.01 µmol | Drug uptake [2]: 4.54 µmol | Drug metabolism [3]: 0.13 µmol | Drug metabolism [4]: 0.05 µmol | Drug uptake [6]: 11.46 µmol
SMILES: COc1ccc(-c2coc3cc(O)cc(O)c3c2=O)cc1 [BIOCHANIN]
EC25 [5]: > 400 µM | EC50 [5]: > 400 µM
